{"source": "ChEMBL document CHEMBL1828545", "about": "“Synthesis and characterization of novel PUFA esters exhibiting potential anticancer activities: an in vitro study” (Eur J Med Chem, 2011)", "key": {"HepG2 [1]": {"test_system": "HepG2", "test": "Induction of apoptosis in human HepG2 cells assessed as upregulation of cytochrome c expression at 15 uM after 24 hrs by Western blotting", "format": "functional", "method_in_brief": "(§1)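 Cells (1 × 10^7/well) grown 24 h in serum-free medium at 37 °C, then treated 24 h, with ethanol as control. Harvested by trypsin and lysed in TNN buffer (50 mM Tris-HCl pH 7.4, NP-40, protease inhibitors). Cytosolic fraction taken from a 10,000 g spin. Protein measured by BCA and equal amounts run on 10% SDS-PAGE. Blotted to nitrocellulose, probed with monoclonal antibodies plus a β-actin reprobe, detected by ECL. Densitometry as mean of triplicates.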"}, "HepG2 [2]": {"test_system": "HepG2", "test": "Cytotoxicity against human HepG2 cells after 94 hrs by MTT assay", "format": "functional, cell-based", "conditions": "HepG2, 94 h", "method_in_brief": "(§2)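 Cells seeded at 5 x 10^5 cells/200 µl/well in 96-well plates, grown in medium with 5% FCS. After 24 h, compounds added at 0–15 µM, with ethanol as vehicle control. Incubated 94 h, then medium replaced. MTT (5 mg/ml) added for 2-3 h at 37 °C and dissolved in DMSO. A620 read in triplicate wells. IC50 taken from the concentration giving 50% loss of viability.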"}, "HepG2 [3]": {"test_system": "HepG2", "test": "Modulation of lipid peroxidation in human HepG2 cells assessed as malondialdehyde production after 24 hrs by thiobarbituric acid assay", "format": "functional, cell-based", "method_in_brief": "(§3)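 Cells exposed for 24 h to vehicle or to 25, 50 or 100 µM compound. Malondialdehyde measured spectrophotometrically by thiobarbituric acid assay and expressed as nmol MDA per 10^6 cells. Means ± SD of five experiments.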"}, "SK-MEL-1": {"test_system": "SK-MEL-1", "test": "Cytotoxicity against human SK-MEL-1 cells after 94 hrs by MTT assay", "format": "functional, cell-based", "conditions": "for IC50: SK-MEL-1, 94 h", "method_in_brief": "as §2"}, "MDA-MB-361 [4]": {"test_system": "MDA-MB-361", "test": "Cytotoxicity against human MDA-MB-361 cells after 94 hrs by MTT assay", "format": "functional, cell-based", "conditions": "MDA-MB-361, 94 h", "method_in_brief": "as §2"}, "HFL1": {"test_system": "HFL1", "test": "Cytotoxicity against human HFL1 cells after 94 hrs by MTT assay", "format": "cell-based", "conditions": "hfl1, 94 h", "method_in_brief": "as §2"}, "A549": {"test_system": "A549", "test": "Cytotoxicity against human A549 cells after 94 hrs by MTT assay", "format": "functional, cell-based", "conditions": "for IC50: A549, 94 h", "method_in_brief": "as §2"}, "HL-60": {"test_system": "HL-60", "test": "Cytotoxicity against human HL60 cells after 94 hrs by MTT assay", "format": "functional, cell-based", "conditions": "for IC50: HL-60, 94 h", "method_in_brief": "as §2"}, "HepG2 [5]": {"test_system": "HepG2", "test": "Induction of apoptosis in human HepG2 cells assessed as upregulation of caspase 3 expression at 15 uM after 24 hrs by Western blotting", "format": "functional, cell-based", "method_in_brief": "as §1"}, "MDA-MB-361 [6]": {"test_system": "MDA-MB-361", "test": "Modulation of lipid peroxidation in human MDA-MB-361 cells assessed as malondialdehyde production assessed per 10^6 cells at 25 to 100 uM after 24 hrs by thiobarbituric acid assay", "format": "functional", "method_in_brief": "as §3"}, "MDA-MB-361 [7]": {"test_system": "MDA-MB-361", "test": "Induction of apoptosis in human MDA-MB-361 cells assessed as upregulation of cytochrome c expression at 15 uM after 24 hrs by Western blotting", "format": "functional", "method_in_brief": "as §1"}, "MDA-MB-361 [8]": {"test_system": "MDA-MB-361", "test": "Induction of apoptosis in human MDA-MB-361 cells assessed as upregulation of caspase 3 expression at 15 uM after 24 hrs by Western blotting", "format": "functional", "method_in_brief": "as §1"}}, "note": "Activity calls are given as the source filed them. No cut-off for these calls is given here."}
{"smiles": "CCCCC/C=C\\C/C=C\\C/C=C\\C/C=C\\CCCC(=O)Oc1ccc(C(C)C)cc1C(C)C", "values": [{"measurement": "Activity", "setting": "HepG2 [1]", "result": 24.7, "unit": "%"}, {"measurement": "IC50", "setting": "HepG2 [2]", "result": 3.7, "unit": "µM"}, {"measurement": "Activity", "setting": "HepG2 [3]", "result": "Dose-dependent effect"}, {"measurement": "growth inhibition (GI)", "setting": "SK-MEL-1", "result": "Active"}, {"measurement": "IC50", "setting": "MDA-MB-361 [4]", "result": 7.5, "unit": "µM"}, {"measurement": "Activity", "setting": "HFL1", "result": "Toxic"}, {"measurement": "IC50", "setting": "A549", "result": 5.3, "unit": "µM"}, {"measurement": "IC50", "setting": "HL-60", "result": 4.4, "unit": "µM"}, {"measurement": "Activity", "setting": "HepG2 [5]", "result": "inactive"}]}
{"smiles": "CCCCC/C=C\\C/C=C\\C/C=C\\C/C=C\\CCCC(=O)Oc1c(C(C)C)cccc1C(C)C", "values": [{"measurement": "Activity", "setting": "HepG2 [1]", "result": 24.2, "unit": "%"}, {"measurement": "IC50", "setting": "HepG2 [2]", "result": 3.1, "unit": "µM"}, {"measurement": "Activity", "setting": "HepG2 [3]", "result": "Dose-dependent effect"}, {"measurement": "growth inhibition (GI)", "setting": "SK-MEL-1", "result": "Active"}, {"measurement": "IC50", "setting": "MDA-MB-361 [4]", "result": 7.21, "unit": "µM"}, {"measurement": "IC50", "setting": "A549", "result": 4.6, "unit": "µM"}, {"measurement": "IC50", "setting": "HL-60", "result": 3.9, "unit": "µM"}, {"measurement": "Activity", "setting": "HepG2 [5]", "result": "inactive"}]}
{"smiles": "COc1cccc2c1C(=O)c1c(O)c3c(c(O)c1C2=O)C[C@@](O)(C(=O)CO)C[C@@H]3O[C@H]1C[C@H](N)[C@H](O)[C@H](C)O1", "note": "[DOXORUBICIN]", "values": [{"measurement": "IC50", "setting": "HepG2 [2]", "result": 2.17, "unit": "µM"}, {"measurement": "IC50", "setting": "SK-MEL-1", "result": 3.09, "unit": "µM"}, {"measurement": "IC50", "setting": "MDA-MB-361 [4]", "result": 2.03, "unit": "µM"}, {"measurement": "Activity", "setting": "HFL1", "result": "Non-toxic"}, {"measurement": "IC50", "setting": "A549", "result": 3.6, "unit": "µM"}, {"measurement": "IC50", "setting": "HL-60", "result": 3.14, "unit": "µM"}]}
{"smiles": "CCCCC/C=C\\C/C=C\\CCCCCCCC(=O)Oc1c(C(C)C)cccc1C(C)C", "values": [{"measurement": "Activity", "setting": "MDA-MB-361 [6]", "result": 0.25, "unit": "nmol"}, {"measurement": "IC50", "setting": "HepG2 [2]", "result": 3.3, "unit": "µM"}, {"measurement": "Activity", "setting": "MDA-MB-361 [7]", "result": 36.6, "unit": "%"}, {"measurement": "IC50", "setting": "SK-MEL-1", "result": 4.1, "unit": "µM"}, {"measurement": "IC50", "setting": "MDA-MB-361 [4]", "result": 2.76, "unit": "µM"}, {"measurement": "Activity", "setting": "HFL1", "result": "Non-toxic"}, {"measurement": "growth inhibition (GI)", "setting": "A549", "result": "Active"}, {"measurement": "growth inhibition (GI)", "setting": "HL-60", "result": "Active"}, {"measurement": "Activity", "setting": "MDA-MB-361 [8]", "result": 33.7, "unit": "%"}]}
{"smiles": "CCCCC/C=C\\C/C=C\\CCCCCCCC(=O)Oc1ccc(C(C)C)cc1C(C)C", "values": [{"measurement": "Activity", "setting": "MDA-MB-361 [6]", "result": 0.25, "unit": "nmol"}, {"measurement": "IC50", "setting": "HepG2 [2]", "result": 4.1, "unit": "µM"}, {"measurement": "Activity", "setting": "MDA-MB-361 [7]", "result": 35.2, "unit": "%"}, {"measurement": "IC50", "setting": "SK-MEL-1", "result": 4.9, "unit": "µM"}, {"measurement": "IC50", "setting": "MDA-MB-361 [4]", "result": 3.2, "unit": "µM"}, {"measurement": "Activity", "setting": "HFL1", "result": "Non-toxic"}, {"measurement": "growth inhibition (GI)", "setting": "A549", "result": "Active"}, {"measurement": "growth inhibition (GI)", "setting": "HL-60", "result": "Active"}, {"measurement": "Activity", "setting": "MDA-MB-361 [8]", "result": 32.6, "unit": "%"}]}
